ChEMBL document CHEMBL1125592, “Calcium channel blocking and positive inotropic activities of ethyl 5-cyano-1,4-dihydro-6-methyl-2-[(phenylsulfonyl)methyl]-4-aryl-3- pyridine-carboxylate and analogues. Synthesis and structure-activity relationships” (J Med Chem, 1991)

How the values were obtained:
Oryctolagus cuniculus [1] = species: Oryctolagus cuniculus; assay: Vasoconstrictor effect at a concentration of 10e-5 M using partially depolarized isolated rings from rabbit.; assay type: functional
Oryctolagus cuniculus [2] = species: Oryctolagus cuniculus; assay: Vasoconstrictor effect at a concentration of 10e-6 M using partially depolarized isolated rings from rabbit.; assay type: functional
Oryctolagus cuniculus [3] = species: Oryctolagus cuniculus; assay: Vasoconstrictor effect at a concentration of 3 x 10e-9 M using partially depolarized isolated rings from rabbit.; assay type: functional
Oryctolagus cuniculus [4] = species: Oryctolagus cuniculus; assay: Vasoconstrictor effect at a concentration of 3 x 10e-8 M using nondepolarized isolated rings from rabbit.; assay type: functional
Oryctolagus cuniculus [5] = species: Oryctolagus cuniculus; assay: Vasoconstrictor effect at a concentration of 10e-9 M using partially depolarized isolated rings from rabbit.; assay type: functional
Oryctolagus cuniculus [6] = species: Oryctolagus cuniculus; assay: Vasoconstrictor effect at a concentration of 3 x 10e-9 M using nondepolarized isolated rings from rabbit.; assay type: functional
Oryctolagus cuniculus [7] = species: Oryctolagus cuniculus; assay: Vasoconstrictor effect at a concentration of 10e-8 M using partially depolarized isolated rings from rabbit.; assay type: functional
Oryctolagus cuniculus [8] = species: Oryctolagus cuniculus; assay: Vasoconstrictor effect at a concentration of 10e-7 M using nondepolarized isolated rings from rabbit.; assay type: functional
Oryctolagus cuniculus [9] = species: Oryctolagus cuniculus; assay: Vasoconstrictor effect at a concentration of 3 x 10e-8 M using partially depolarized isolated rings from rabbit.; assay type: functional
Oryctolagus cuniculus [10] = species: Oryctolagus cuniculus; assay: Vasoconstrictor effect at a concentration of 10e-8 M using nondepolarized isolated rings from rabbit.; assay type: functional
Oryctolagus cuniculus [11] = species: Oryctolagus cuniculus; assay: Vasoconstrictor effect at a concentration of 10e-7 M using partially depolarized isolated rings from rabbit.; assay type: functional
Oryctolagus cuniculus [12] = species: Oryctolagus cuniculus; assay: Vasoconstrictor effect at a concentration of 10e-5 M using nondepolarized isolated rings from rabbit.; assay type: functional
Oryctolagus cuniculus [13] = species: Oryctolagus cuniculus; assay: Vasoconstrictor effect at a concentration of 10e-9 M using nondepolarized isolated rings from rabbit.; assay type: functional
Oryctolagus cuniculus [14] = species: Oryctolagus cuniculus; assay: Vasoconstrictor effect at a concentration of 10e-6 M using nondepolarized isolated rings from rabbit.; assay type: functional
Oryctolagus cuniculus [15] = species: Oryctolagus cuniculus; assay: Vasorelaxant effect at a concentration of 10e-7 M on rabbit aortic rings previously contracted with 1.0 uM Norepinephrine.; assay type: functional, Aorta; set-up: unit not given here
Procedure, shortened: (§1)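 Rabbit aortic rings precontracted with 50 mM KCl or 1.0 μM norepinephrine, then exposed to increasing concentrations of test agent. Relaxation recorded at each concentration.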

Oryctolagus cuniculus [16] = species: Oryctolagus cuniculus; assay: Vasorelaxant effect at a concentration of 10e-8 M on rabbit aortic rings previously contracted with 1.0 uM Norepinephrine.; assay type: functional, Aorta; procedure, shortened: as §1
Oryctolagus cuniculus [17] = species: Oryctolagus cuniculus; assay: Vasoconstrictor effect at a concentration of 10e-9 M in presence of partially depolarized isolated rings from rabbits.; assay type: functional
Oryctolagus cuniculus [18] = species: Oryctolagus cuniculus; assay: Vasoconstrictor effect at a concentration of 10e-8 M in presence of partially depolarized isolated rings from rabbits.; assay type: functional
Oryctolagus cuniculus [19] = species: Oryctolagus cuniculus; assay: Vasorelaxant effect at a concentration of 10e-5 M on rabbit aortic rings previously contracted with 1.0 uM Norepinephrine.; assay type: functional, Aorta; set-up: unit not given here; procedure, shortened: as §1
Oryctolagus cuniculus [20] = species: Oryctolagus cuniculus; assay: Vasorelaxant effect at a concentration of 10e-4 M on rabbit aortic rings previously contracted with 50 mM KCl.; assay type: functional, Aorta; set-up: unit not given here; procedure, shortened: as §1
Oryctolagus cuniculus [21] = species: Oryctolagus cuniculus; assay: Vasoconstrictor effect at a concentration of 10e-9 M in presence of nondepolarized isolated rings from rabbits.; assay type: functional
Oryctolagus cuniculus [22] = species: Oryctolagus cuniculus; assay: Vasorelaxant effect at a concentration of 10e-8 M on rabbit aortic rings previously contracted with 50 mM KCl.; assay type: functional, Aorta; procedure, shortened: as §1
Rattus norvegicus [23] = species: Rattus norvegicus; assay: Compound was tested for its effect on ventricular contractility in isolated rat hearts.; assay type: functional, Cardiac ventricle
Procedure, shortened: (§2)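 Coronary vasodilation and ventricular contractility measured in isolated Langendorff-perfused rat hearts. EC25 (concentration raising the parameter by 25%) given as mean ± SEM of four to six hearts.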

Oryctolagus cuniculus [24] = species: Oryctolagus cuniculus; assay: Vasoconstrictor effect at a concentration of 10e-7 M in presence of partially depolarized isolated rings from rabbits.; assay type: functional
Oryctolagus cuniculus [25] = species: Oryctolagus cuniculus; assay: Vasoconstrictor effect at a concentration of 10e-8 M in presence of nondepolarized isolated rings from rabbits.; assay type: functional
Oryctolagus cuniculus [26] = species: Oryctolagus cuniculus; assay: Vasoconstrictor effect at a concentration of 10e-7 M in presence of nondepolarized isolated rings from rabbits.; assay type: functional
Rattus norvegicus [27] = species: Rattus norvegicus; assay: Cardiovascular activity in isolated rat heart, concentration producing 25% increase in CF (cardiac flow).; assay type: functional
Procedure, shortened: (§3)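 Isolated Langendorff-perfused rat heart. Coronary flow (CF), LV +dP/dtmax and heart rate recorded during exposure to test agent. Value is the concentration giving a 25% rise in CF or in LV +dP/dtmax, mean ± SE. At least two hearts per compound.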

Oryctolagus cuniculus [28] = species: Oryctolagus cuniculus; assay: Vasoconstrictor effect at a concentration of 10e-4 M in presence of nondepolarized isolated rings from rabbits.; assay type: functional
Oryctolagus cuniculus [29] = species: Oryctolagus cuniculus; assay: Vasoconstrictor effect at a concentration of 10e-4 M in presence of partially depolarized isolated rings from rabbits.; assay type: functional
Oryctolagus cuniculus [30] = species: Oryctolagus cuniculus; assay: Vasorelaxant effect at a concentration of 10e-6 M on rabbit aortic rings previously contracted with 50 mM KCl.; assay type: functional, Aorta; set-up: unit not given here; procedure, shortened: as §1
Oryctolagus cuniculus [31] = species: Oryctolagus cuniculus; assay: Vasorelaxant effect at a concentration of 10e-7 M on rabbit aortic rings previously contracted with 50 mM KCl.; assay type: functional, Aorta; set-up: unit not given here; procedure, shortened: as §1
Rattus norvegicus [32] = species: Rattus norvegicus; assay: Compound was tested for its effect on coronary vasodilator in isolated rat hearts.; assay type: functional; procedure, shortened: as §2
Oryctolagus cuniculus [33] = species: Oryctolagus cuniculus; assay: Vasoconstrictor effect at a concentration of 10e-5 M in presence of nondepolarized isolated rings from rabbits.; assay type: functional
Rattus norvegicus [34] = species: Rattus norvegicus; assay: Cardiovascular activity in isolated rat heart, concentration producing 25% increase in LV + dP/dtmax.; assay type: functional; procedure, shortened: as §3
Oryctolagus cuniculus [35] = species: Oryctolagus cuniculus; assay: Vasorelaxant effect at a concentration of 10e-4 M on rabbit aortic rings previously contracted with 1.0 uM Norepinephrine.; assay type: functional, Aorta; set-up: unit not given here; procedure, shortened: as §1
Oryctolagus cuniculus [36] = species: Oryctolagus cuniculus; assay: Vasoconstrictor effect at a concentration of 10e-5 M in presence of partially depolarized isolated rings from rabbits.; assay type: functional
[37] = biological target: Voltage-gated L-type calcium channel (Rattus norvegicus, UniProt P22002+Q02485+P27732); assay: Affinity to bind dihydropyridine receptor (DHP receptor) by inhibiting the radioligand [3H]nitrendipine; assay type: protein assay
Procedure, shortened: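 [3H]nitrendipine displacement, rat brain cortical membranes. Each compound first screened at 1000 nM; if inhibition exceeded 40%, a four- to seven-point curve with unlabeled compound was run. IC50 generally mean of two experiments, each in triplicate. ">1000 nM" means under 40% inhibition of control binding at 1000 nM.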

Oryctolagus cuniculus [38] = species: Oryctolagus cuniculus; assay: Vasoconstrictor effect at a concentration of 10e-6 M in presence of partially depolarized isolated rings from rabbits.; assay type: functional
Oryctolagus cuniculus [39] = species: Oryctolagus cuniculus; assay: Vasorelaxant effect at a concentration of 10e-9 M on rabbit aortic rings previously contracted with 50 mM KCl.; assay type: functional, Aorta; procedure, shortened: as §1
Oryctolagus cuniculus [40] = species: Oryctolagus cuniculus; assay: Vasorelaxant effect at a concentration of 10e-5 M on rabbit aortic rings previously contracted with 50 mM KCl.; assay type: functional, Aorta; set-up: unit not given here; procedure, shortened: as §1
Oryctolagus cuniculus [41] = species: Oryctolagus cuniculus; assay: Vasorelaxant effect at a concentration of 10e-6 M on rabbit aortic rings previously contracted with 1.0 uM Norepinephrine.; assay type: functional, Aorta; set-up: unit not given here; procedure, shortened: as §1
Oryctolagus cuniculus [42] = species: Oryctolagus cuniculus; assay: Vasorelaxant effect at a concentration of 10e-9 M on rabbit aortic rings previously contracted with 1.0 uM Norepinephrine.; assay type: functional, Aorta; procedure, shortened: as §1

NC[C@H](O)c1ccc(O)c(O)c1 [NOREPINEPHRINE]
Vasoconstriction effect (Oryctolagus cuniculus [1]): 137.2
Vasoconstriction effect (Oryctolagus cuniculus [2]): 106.3
Vasoconstriction effect (Oryctolagus cuniculus [3]): 18.2
Vasoconstriction effect (Oryctolagus cuniculus [4]): 49.1
Vasoconstriction effect (Oryctolagus cuniculus [5]): 7.8
Vasoconstriction effect (Oryctolagus cuniculus [6]): 0
Vasoconstriction effect (Oryctolagus cuniculus [7]): 46.2
Vasoconstriction effect (Oryctolagus cuniculus [8]): 80.2
Vasoconstriction effect (Oryctolagus cuniculus [9]): 63.4
Vasoconstriction effect (Oryctolagus cuniculus [10]): 22.2
Vasoconstriction effect (Oryctolagus cuniculus [11]): 84.4
Vasoconstriction effect (Oryctolagus cuniculus [12]): 151.3
Vasoconstriction effect (Oryctolagus cuniculus [13]): 0
Vasoconstriction effect (Oryctolagus cuniculus [14]): 112.6

CCOC(=O)C1=C(CS(=O)(=O)c2ccncc2)NC(C)=C(C#N)C1c1ccccc1C(F)(F)F (stereo in doubt; 54)
Vasorelaxant effect (Oryctolagus cuniculus [15]): -1.8
Vasorelaxant effect (Oryctolagus cuniculus [16]): -1.4
Vasoconstriction effect (Oryctolagus cuniculus [17]): 3.3
Vasoconstriction effect (Oryctolagus cuniculus [18]): 4.5
Vasorelaxant effect (Oryctolagus cuniculus [19]): 0.7
Vasorelaxant effect (Oryctolagus cuniculus [20]): 88.9
Vasoconstriction effect (Oryctolagus cuniculus [21]): 0
Vasorelaxant effect (Oryctolagus cuniculus [22]): -8.6
EC25 (Rattus norvegicus [23]): 535 nM
Vasoconstriction effect (Oryctolagus cuniculus [24]): 5
Vasoconstriction effect (Oryctolagus cuniculus [25]): 0
Vasoconstriction effect (Oryctolagus cuniculus [26]): 0
EC25 (Rattus norvegicus [27]): 290 nM
Vasoconstriction effect (Oryctolagus cuniculus [28]): 0
Vasoconstriction effect (Oryctolagus cuniculus [29]): 0
Vasorelaxant effect (Oryctolagus cuniculus [30]): 6.2
Vasorelaxant effect (Oryctolagus cuniculus [31]): -9.1
EC25 (Rattus norvegicus [32]): 284 nM
Vasoconstriction effect (Oryctolagus cuniculus [33]): 0
EC25 (Rattus norvegicus [34]): 470 nM
Vasorelaxant effect (Oryctolagus cuniculus [35]): 4.2
Vasoconstriction effect (Oryctolagus cuniculus [36]): 0
IC50 [37]: 271 nM
Vasoconstriction effect (Oryctolagus cuniculus [38]): 2.4
Vasorelaxant effect (Oryctolagus cuniculus [39]): -4.8
Vasorelaxant effect (Oryctolagus cuniculus [40]): 53.8
Vasorelaxant effect (Oryctolagus cuniculus [41]): -2.3
Vasorelaxant effect (Oryctolagus cuniculus [42]): -0.9
